# High-throughput results as filed in PubChem.
# M4 antag: human M4 muscarinic receptor antagonists, primary screen, CHO cells, Fluo-8 calcium fluorescence; inhibition, % at 3 µM; Muscarinic acetylcholine receptor M4 (Homo sapiens), P08173; CHO-hM4 cells, ACh EC80; 0.73% of 360,000 active;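 active = inhibition above its plate's cutoff, the mean inhibition of sample wells plus 3 SD, cut at about 27% in these data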
# M5 PAM: human M5 muscarinic receptor positive allosteric modulators, primary screen, CHO-K1 cells, Fluo-8 calcium fluorescence. Muscarinic acetylcholine receptor M5 (Homo sapiens), P08912. CHO-K1 hM5, ACh EC20 PAM; 0% = ACh EC20, 100% = ACh EC100. activation, % at 3 µM. 0.3% of 360,000 active. AID 624038, 2012;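 active = activation above the run cutoff, the mean activation of all test compounds plus 3 SD, cut at about 18% in these data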
# Target sequence (P08912 whole entry, looked up): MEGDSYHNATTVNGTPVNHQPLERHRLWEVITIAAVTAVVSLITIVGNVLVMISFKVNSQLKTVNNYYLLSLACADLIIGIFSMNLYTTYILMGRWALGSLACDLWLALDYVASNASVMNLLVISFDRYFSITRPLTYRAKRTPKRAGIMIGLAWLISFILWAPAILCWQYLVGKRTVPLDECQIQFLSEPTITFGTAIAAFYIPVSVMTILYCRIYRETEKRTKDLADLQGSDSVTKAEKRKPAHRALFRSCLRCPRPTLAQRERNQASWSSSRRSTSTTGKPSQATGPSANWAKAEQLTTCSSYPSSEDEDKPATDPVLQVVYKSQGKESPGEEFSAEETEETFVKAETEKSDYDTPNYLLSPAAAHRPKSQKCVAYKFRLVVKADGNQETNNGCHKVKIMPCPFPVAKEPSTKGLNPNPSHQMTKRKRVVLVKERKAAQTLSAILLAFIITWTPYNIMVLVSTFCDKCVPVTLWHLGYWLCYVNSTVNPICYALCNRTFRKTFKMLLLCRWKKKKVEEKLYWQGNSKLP
#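 System: CHO-K1 cell line with stable human muscarinic M5 receptor expression | Also added: EC20 acetylcholine as agonist stimulus | Compound: One concentration, 3 µM final (nominal) | Timing: Fluo-8 loading 80 min at 37 °C plus 30 min room temperature | Measured by: Fluo-8 calcium dye fluorescence, kinetic read | Read-out basis: % activation, ACh-normalized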
# M5 ag: human M5 muscarinic receptor agonists, primary screen, CHO-K1 cells, Fluo-8 calcium fluorescence | CHO-K1 hM5 cells; 0% DMSO wells, 100% maximal acetylcholine response | 0.19% of 360,000 active | Muscarinic acetylcholine receptor M5 (Homo sapiens), P08912 | activation, % at 3 µM;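 active = activation above the run's mean over test compounds plus 3 SD, cut at about 23% in these data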;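 note: signal is peak over basal fluorescence ratio across the kinetic read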
# M4 ag: human M4 muscarinic receptor agonists, primary screen, CHO-K1 cells, Fluo-8 calcium fluorescence; CHO-K1 hM4/Gqi5; vehicle 0%, full acetylcholine response 100%; activation, % at 3 µM; 0.14% of 360,000 active; AID 624127, 2012;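 active = activation above the run mean over all test wells plus 3 SD, cut at about 32% in these data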;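 note: peak over basal fluorescence ratio per well then scaled between controls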
# M5 antag: human M5 muscarinic receptor antagonists, primary screen, CHO cells, Fluo-8 calcium fluorescence; Muscarinic acetylcholine receptor M5 (Homo sapiens), P08912; 0.59% of 360,000 active; inhibition, % at 3 µM; CHO-hM5 cells, ACh EC80;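 active = inhibition above a per-plate cutoff, the mean of that plate's test compounds plus 3 SD, cut at about 27% in these data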
# M4 PAM: human M4 muscarinic receptor positive allosteric modulators, primary screen, CHO-K1 cells, Fluo-8 calcium fluorescence | activation, % at 3 µM | AID 624126, 2012 | CHO-K1 hM4/Gqi5, ACh EC20; 0% = ACh EC20, 100% = maximal ACh | Muscarinic acetylcholine receptor M4 (Homo sapiens), P08173 | 0.4% of 360,000 active;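 active = activation above its plate's cutoff, the mean activation of sample wells plus 3 SD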
# Hits are given with their value; . = inactive. An excerpt weighted towards active compounds, which were near 1.9% of everything screened.
SMILES,M4 antag,M5 PAM,M5 ag,M4 ag,M5 antag,M4 PAM
COC(=O)c1cnn(-c2ccccc2)c1/C=N/NC(=S)Nc1ccccc1,.,.,.,.,.,.
CC(C)C(O)(C#CCN1CCCC1)c1ccccc1 (stereo not drawn),46,.,.,.,58,.
OC(CCN1CCCCC1)(c1ccccc1)C1C[C@@H]2C=C[C@H]1C2 (stereo partly drawn),99,.,.,.,98,.
CC1=C(C)CS(=O)N(S(=O)(=O)c2ccc(Cl)cc2)C1 (stereo not drawn),48,.,25,.,.,.
CCN(C(=O)CC(C)C)c1nnc(Cn2nnc3ccccc32)s1,.,.,.,.,.,.
Cc1ccc(C(=O)NNC(=O)/C=C\C(=O)O)cc1,.,.,.,.,.,.
C(=C\c1ccccc1)/CN1CCN(C(c2cccs2)c2nnnn2-c2ccc3c(c2)OCCO3)CC1 (stereo not drawn),29.3,.,.,.,70.0,.
COc1ccc2c(c1)CCc1cn3nc(C)cc3nc1-2,.,19,.,.,.,.
COc1ccc(CN2CCC(C(=O)c3cccc(Cl)c3)CC2)cc1,.,.,.,.,.,.
COc1ccc(/C=N/NC(=O)c2cccc([N+](=O)[O-])c2)cc1OC(=O)c1ccc(C)cc1,.,56.7,.,.,.,.
CC(=O)N1c2ccc(S(=O)(=O)N3CCCC(C(=O)NC4CCCC(C)C4C)C3)cc2CC1C (stereo not drawn),.,.,.,.,.,.
CC(C)[C@H](NC(=O)OC(C)(C)C)c1nnc(S(=O)(=O)Cc2c(F)cccc2Cl)o1,43,.,.,.,.,.
CC1(c2ccc(OC(F)F)cc2)NC(=O)N(CC(=O)c2ccc3c(c2)OCO3)C1=O (stereo not drawn),.,.,42,40,.,.
Cc1cc(C(=O)NCCCN2CCN(c3cc(Cl)ccc3C)CC2)n(-c2ccccc2)n1,.,.,.,.,.,.
CC(=O)OC(C[N+]1(C)CCCCCC1)c1ccccc1 (stereo not drawn),37,.,.,.,28,.
Cc1ccc(-c2nn(-c3ccccc3)cc2CN(Cc2ccccc2)C(=O)c2ccco2)o1,51.8,.,.,.,.,.
O=C(Nc1ccc(Cl)cc1)Nc1ccccc1CC[N+](=O)[O-],.,.,.,.,29,.
O=C(CSc1nc(=O)[nH]c2c1CCCC2)Nc1ccc(F)cc1F,.,.,.,.,.,22
OC1(c2cccc(C(F)(F)F)c2)CCN(c2ncnc3c2[nH]c2ccc(F)cc23)CC1,.,.,.,.,31.0,.
COC(=O)c1ccc(NC(=O)CNC(=O)c2sc3ccccc3c2Cl)cc1,.,.,.,.,.,22
CCOC(=O)C1CCN(c2nc3ccccc3nc2C(C#N)C(=O)OC(C)C)CC1 (stereo not drawn),.,.,.,.,.,.
O=C(O)CC1(O)C(=O)N(Cc2ccccc2)c2ccccc21 (stereo not drawn),.,.,.,.,.,.
CC(C)(C)c1ccc(S(=O)(=O)N2CC(=O)Nc3ccccc32)cc1,.,.,.,.,.,.
O=C(c1ccccc1F)N1CCC2CC1c1cc(N3CCCCC3)ccc12 (stereo not drawn),.,.,.,.,.,.
Cc1ccc(C)c(-n2c(=O)c(C#N)cc3c(=O)n4ccccc4nc32)c1,.,27.6,.,.,.,.
SMILES,M4 antag,M5 PAM,M5 ag,M4 ag,M5 antag,M4 PAM
CN1CCN(CC#CC(C)(O)C2CC3C=CC2C3)CC1 (stereo not drawn),.,.,.,.,.,.
Cc1ccccc1Sc1ccc(N)cn1,33.3,.,.,.,.,.
COc1ccc(-c2nn(-c3ccccc3C)cc2CNCc2cccnc2)cc1F,.,.,.,.,.,.
CC1(c2ccc([N+](=O)[O-])cc2)NC(=O)N(CC(=O)c2ccc3c(c2)OCO3)C1=O (stereo not drawn),.,.,36,33,.,.
CCOc1ccc(NC(=O)c2ccc3c(c2)N(C)CCS3)cc1,.,.,.,.,.,.
O=C(O)c1ccccc1Cc1nc2cc(Cl)ccc2c(=O)[nH]1,.,.,.,.,.,.
COc1ccc(CN2C(=O)C(CC(=O)NCCCN(C)C)CC(C(=O)N3CCCCCC3)=C2C)cc1 (stereo not drawn),.,.,.,.,.,.
Cc1nnc(SCC(=O)N2CCc3ccccc32)s1,.,.,.,.,.,.
CCOC(=O)c1ccc2c(c1)[nH]c(=S)n2CC,.,.,.,.,.,.
CN(C)C(=O)CN1CCN(C(=O)CCl)CC1,.,.,.,.,.,.
COc1ccc(CNC(C)C23CC4CC(CC(C4)C2)C3)c(OC)c1OC (stereo not drawn),.,.,.,.,.,.
Cc1cccc(OCc2nc(-c3ccc(-n4cccc4)cc3)no2)c1,.,.,.,.,.,18
O=[N+]([O-])c1ccc(CSc2nnc(-c3cccnc3)o2)cc1,.,22,.,.,.,.
CCCC(=O)Nc1ncnc2c1ncn2[C@@H]1O[C@@H]2COP(=O)(O)O[C@H]2[C@H]1OC(=O)CCC,.,.,.,.,.,.
COc1ccc(NC(=O)CC2C(=O)N(CCc3ccccc3)C(=S)N2Cc2cccnc2)cc1 (stereo not drawn),27,.,.,.,.,.
O=C(c1cccc(NS(=O)(=O)c2ccc(F)c(F)c2)c1)N1CCN(C(c2ccccc2)c2ccccc2)CC1,.,.,.,.,.,31.0
CCOC(=O)c1[nH]c2ccc(Br)cc2c1NC(=O)CCN1CCCC(C)(C)C1,32.6,.,.,.,46.0,.
COc1cccc(NC(=O)N2CCCc3ccccc32)c1,.,.,.,.,.,.
Cc1cccc(OC(=O)n2c(=S)oc3cc(Cl)ccc32)c1,.,.,.,.,.,30
COC(=O)c1ccc2c(c1)C(C)(C)C(/C=C/c1ccc(OC)c(OC)c1OC)=[N+]2C,32,.,.,.,.,.
COc1ccc(OC(C)C(=O)N(C)Cc2nc(-c3ccc(OC)cc3)no2)cc1 (stereo not drawn),.,.,.,.,.,.
CCOc1ccccc1N1CCN(c2ncnc3scc(-c4ccc(OC)cc4)c23)CC1,27,.,.,.,.,.
NCCCC(=O)N1c2ccccc2Sc2ccc(Cl)cc21,64,.,.,.,77,.
Cc1cccc2sc(N(CCCN(C)C)C(=O)c3ccco3)nc12,73,.,.,.,49,.
